Data on 3 compounds can be found in ChEMBL document CHEMBL5104115, “Design, synthesis of novel triptolide-glucose conjugates targeting glucose Transporter-1 and their selective antitumor effect” (Eur J Med Chem, 2022).

Data set [1] is described as follows: Cytotoxicity against HUVEC incubated for 72 hrs by MTT assay. The data set is classed as toxicity, cell-based. Particulars: human, HUVEC cells. A digest of the protocol:
(§1)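 Cells seeded at 4000/well, incubated overnight, then exposed to a range of concentrations, or DMSO vehicle, for 72 h. MTT (5 mg/mL solution) added for 4 h and formazan dissolved in DMSO. Absorbance read at 570 nm, and IC50 derived from the curves. Tumor lines were grown in RPMI 1640; HUVEC, HaCaT and LO2 were grown in DMEM, each with 10% FBS at 37 °C and 5% CO2.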

The subject of data set [2] is NCI-H1975. Nature of the data set: Cytotoxicity against human NCI-H1975 cells incubated for 72 hrs by MTT assay. The data set is classed as functional, cell-based. The following applies: NCI-H1975, 72 h. In a few lines: as §1
A short description of data set [3]: Cytotoxicity against human L02 cells incubated for 72 hrs by MTT assay. The data set is classed as toxicity, cell-based. In a few lines: as §1
Background: Tetrazolium dyes change colour on reduction, which living cells bring about.

In data set [4] the test system is HT-29. In words: Cytotoxicity against human HT-29 cells incubated for 72 hrs by MTT assay. Particulars: HT-29, 72 h. The data set is classed as functional, cell-based. A digest of the protocol:
as §1

The test system of data set [5] is SW-620. Nature of the data set: Cytotoxicity against human SW-620 cells incubated for 72 hrs by MTT assay. The data set is classed as functional, cell-based. The following applies: SW-620, 72 h. In a few lines: as §1
A short description of data set [6]: Cytotoxicity against human HaCaT cells incubated for 72 hrs by MTT assay. The data set is classed as toxicity, cell-based. In a few lines: as §1
Data set [7] concerns NCI-H460. Nature of the data set: Cytotoxicity against human NCI-H460 cells incubated for 72 hrs by MTT assay. The data set is classed as functional, cell-based. Particulars: NCI-H460, 72 h. A digest of the protocol:
as §1

The test system of data set [8] is HCT-116. In words: Cytotoxicity against human HCT-116 cells incubated for 72 hrs by MTT assay. The data set is classed as functional, cell-based. The following applies: HCT-116, 72 h. In a few lines: as §1
Data set [9] in a line: Octanol-water partition coefficient, logD of the compound in PBS at pH 7.4 by liquid chromatography based mass spectrometric analysis. The data set is classed as physicochemical. In a few lines: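 Shake-flask method: 3.0 mg compound dissolved in PBS-saturated n-octanol and rotated 24 h at room temperature. The octanol phase was then mixed with octanol-saturated PBS, rotated another 24 h and centrifuged. Both phases quantified by LC-MS against a standard curve, and log P = log(C octanol/C water).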

Data set [10] concerns MDA-MB-231. In words: Cytotoxicity against human MDA-MB-231 cells incubated for 72 hrs by MTT assay. The data set is classed as functional, cell-based. Particulars: MDA-MB-231, 72 h. A digest of the protocol:
as §1

In general, IC50 refers to the point on the concentration scale where inhibition reaches its midpoint. Read a high IC50 as lower potency. For orientation: logD means lipophilicity at a set pH, counting ionised and neutral species. As to `CC(C)[C@]12O[C@H]1[C@@H]1O[C@]13[C@]1(O[C@H]1C[C@H]1C4=C(CC[C@@]13C)C(=O)OC4)[C@@H]2OC(=O)CCC(=O)O[C@H]1[C@H](O)[C@@H](CO)OC(O)[C@@H]1O` (some centres undefined), the IC50 at 72 h in [1] stood at 4930 nM; in data set [3] it was 1380 nM; in data set [6], 4830 nM. For the same compound, the IC50 in data set [2] worked out at 2210 nM; in [4], 5180 nM; in data set [5], 2550 nM; in [7], 1630 nM; in data set [8], 2710 nM; in data set [10], 2430 nM. This compound also yielded a logD in [9] of -0.772.
For the compound `CC(C)[C@]12O[C@H]1[C@@H]1O[C@]13[C@]1(O[C@H]1C[C@H]1C4=C(CC[C@@]13C)C(=O)OC4)[C@@H]2OC(=O)CCC(=O)O[C@H]1[C@H](O)[C@@H](O)C(O)O[C@@H]1CO` (some centres undefined), the IC50 at 72 h in [1] was found to be 2360 nM; in [3] it was 1800 nM; in [6], 4750 nM. Moreover, the IC50 in [2] worked out at 2510 nM; in data set [4], 4080 nM; in data set [5] it was 11000 nM; in data set [7] it was 3060 nM; in data set [8], 4470 nM; in data set [10] it was 5610 nM. The logD in data set [9] is -0.331.
Consider `CC(C)[C@]12O[C@H]1[C@@H]1O[C@]13[C@]1(O[C@H]1C[C@H]1C4=C(CC[C@@]13C)C(=O)OC4)[C@@H]2OC(=O)CCC(=O)OC[C@H]1OC(O)[C@H](O)[C@@H](O)[C@@H]1O` (some centres undefined), for which the values for the IC50 at 72 h in data set [1], in [3] and in data set [6] were 2020 nM, 1420 nM and 3900 nM, respectively. The IC50 was determined as 1140 nM in data set [2]; 4280 nM in [4]; 5200 nM in data set [5]; 1070 nM in data set [7]; 2280 nM in [8]; 6620 nM in data set [10].
